From ChEMBL document CHEMBL1138900, “2,5-diketopiperazines as potent, selective, and orally bioavailable oxytocin antagonists. 3. Synthesis, pharmacokinetics, and in vivo potency” (J Med Chem, 2006)
In brackets after ≈: the same amount, converted by molar mass.

Key:
Oxytocin receptor [1] = molecular target: T1, Oxytocin receptor (Homo sapiens, UniProt P30559); experiment: Displacement of [3H]oxytocin from human OTR
T1 sequence (P30559 whole entry): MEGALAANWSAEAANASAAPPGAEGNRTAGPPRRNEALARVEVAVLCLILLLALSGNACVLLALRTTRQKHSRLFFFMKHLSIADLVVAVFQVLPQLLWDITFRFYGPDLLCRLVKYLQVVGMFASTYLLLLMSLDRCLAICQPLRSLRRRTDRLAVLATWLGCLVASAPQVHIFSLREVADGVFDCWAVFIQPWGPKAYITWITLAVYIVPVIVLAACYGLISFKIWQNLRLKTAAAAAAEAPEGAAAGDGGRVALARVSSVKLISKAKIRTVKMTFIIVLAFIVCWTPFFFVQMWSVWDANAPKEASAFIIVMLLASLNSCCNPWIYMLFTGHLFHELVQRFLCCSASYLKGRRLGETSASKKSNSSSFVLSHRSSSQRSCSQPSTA

[2] = Clearance in rat; assay type: ADME, organism-based; settings: in vivo
Summary of the method: (§1)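 Rat pharmacokinetics, n = 4; dosed at 5 mg/kg in 5% DMSO/95% PEG400. AUC in ng·h mL⁻¹, clearance in mL min⁻¹ kg⁻¹, half-life in h.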

[3] = Oral bioavailability in rat; assay type: ADME, organism-based; settings: in vivo
[4] = Clearance in dog; assay type: ADME, organism-based, Canis lupus familiaris; settings: in vivo
Summary of the method: (§2)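 Dog pharmacokinetics, n = 3; dosed at 0.6 mg/kg in 5% DMSO/95% PEG400. AUC reported as ng·h mL⁻¹ and clearance as mL min⁻¹ kg⁻¹.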

Canis familiaris = experiment: (§3) Oral bioavailability in dog; assay type: ADME, organism-based, Canis lupus familiaris; settings: in vivo
[5] = Lipophilicity, log D by CHI method; assay type: physicochemical; settings: read-out: Log D
Summary of the method: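 Lipophilicity determined by an HPLC-based method.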

[6] = AUC in rat; assay type: ADME, organism-based; set-up: concentration or dose not given beside the values; settings: plasma; summary of the method: as §1
[7] = AUC in dog; assay type: ADME, organism-based, Canis lupus familiaris; set-up: concentration or dose not given beside the values; settings: plasma; summary of the method: as §2
[8] = Solubility of the compound; assay type: physicochemical
Summary of the method: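 Aqueous solubility (mg mL⁻¹) measured by precipitation followed by HPLC.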

Cytochrome P450 3A4 [9] = molecular target: T2, Cytochrome P450 3A4 (Homo sapiens, UniProt P08684); experiment: Inhibition of CYP450 3A4 transfected in human microsome using PPR fluorogenic substrate; assay type: ADME, microsomes
T2 sequence (P08684 whole entry): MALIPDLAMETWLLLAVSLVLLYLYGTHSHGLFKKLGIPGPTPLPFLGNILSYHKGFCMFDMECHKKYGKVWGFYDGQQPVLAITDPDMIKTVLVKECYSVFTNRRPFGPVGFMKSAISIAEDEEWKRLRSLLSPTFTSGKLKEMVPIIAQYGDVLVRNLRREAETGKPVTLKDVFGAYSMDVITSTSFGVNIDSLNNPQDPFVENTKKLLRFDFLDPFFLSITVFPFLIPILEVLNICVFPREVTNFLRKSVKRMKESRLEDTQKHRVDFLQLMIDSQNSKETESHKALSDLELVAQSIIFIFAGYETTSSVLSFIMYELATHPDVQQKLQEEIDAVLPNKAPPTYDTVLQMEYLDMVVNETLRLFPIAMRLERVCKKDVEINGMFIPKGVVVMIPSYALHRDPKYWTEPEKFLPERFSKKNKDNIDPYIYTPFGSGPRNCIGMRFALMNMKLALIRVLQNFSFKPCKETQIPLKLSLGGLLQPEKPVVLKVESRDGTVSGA

Cytochrome P450 2D6 = Cytochrome P450 2D6 (Homo sapiens, UniProt P10635); experiment: Inhibition of CYP450 2D6 transfected in human microsome using DEF fluorogenic substrate; assay type: ADME, microsomes
Sequence of Cytochrome P450 2D6 (P10635 whole entry): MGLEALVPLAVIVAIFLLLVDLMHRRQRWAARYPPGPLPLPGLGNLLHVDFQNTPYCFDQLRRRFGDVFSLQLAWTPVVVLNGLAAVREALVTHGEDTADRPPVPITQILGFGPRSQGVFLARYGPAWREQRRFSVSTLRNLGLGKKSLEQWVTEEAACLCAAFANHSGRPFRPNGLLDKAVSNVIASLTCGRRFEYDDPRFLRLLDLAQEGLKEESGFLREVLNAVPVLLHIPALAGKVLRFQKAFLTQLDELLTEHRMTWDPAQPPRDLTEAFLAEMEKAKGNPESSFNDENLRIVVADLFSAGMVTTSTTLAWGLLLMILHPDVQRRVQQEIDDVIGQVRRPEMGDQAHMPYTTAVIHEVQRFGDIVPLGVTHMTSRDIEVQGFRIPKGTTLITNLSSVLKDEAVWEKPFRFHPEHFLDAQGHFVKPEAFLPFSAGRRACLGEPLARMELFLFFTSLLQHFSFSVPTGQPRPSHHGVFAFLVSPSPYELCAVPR
Summary of the method: (§4)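 Recombinant human CYP isozymes, with reaction progress followed by fluorogenic substrates; DEF and 7-benzyloxyquinoline used as CYP3A4 substrates. Compounds dissolved at 1.65 mM in DMSO/methanol and serially diluted to give IC50 (μM). A positive control run for each isozyme.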

[10] = Half life in rat; assay type: ADME, organism-based; settings: in vivo; summary of the method: as §1
[11] = Volume of distribution in rat; assay type: ADME, organism-based; settings: in vivo, read-out: Vdss
[12] = Half life in dog; assay type: ADME, organism-based, Canis lupus familiaris; settings: in vivo
[13] = Volume of distribution in dog; assay type: ADME, organism-based, Canis lupus familiaris; settings: in vivo, read-out: Vdss
[14] = as §3; assay type: ADME, organism-based, Canis lupus familiaris; settings: in vivo
Oxytocin receptor [15] = molecular target: T1, Oxytocin receptor; experiment: Antagonist activity against human OTR expressed in CHO cells measured as calcium influx by FLIPR assay; assay type: functional, cell-based
Vasopressin V1a receptor = Vasopressin V1a receptor (Homo sapiens, UniProt P37288); experiment: Displacement of vasopressin from human V1aR
Sequence of Vasopressin V1a receptor (P37288 whole entry): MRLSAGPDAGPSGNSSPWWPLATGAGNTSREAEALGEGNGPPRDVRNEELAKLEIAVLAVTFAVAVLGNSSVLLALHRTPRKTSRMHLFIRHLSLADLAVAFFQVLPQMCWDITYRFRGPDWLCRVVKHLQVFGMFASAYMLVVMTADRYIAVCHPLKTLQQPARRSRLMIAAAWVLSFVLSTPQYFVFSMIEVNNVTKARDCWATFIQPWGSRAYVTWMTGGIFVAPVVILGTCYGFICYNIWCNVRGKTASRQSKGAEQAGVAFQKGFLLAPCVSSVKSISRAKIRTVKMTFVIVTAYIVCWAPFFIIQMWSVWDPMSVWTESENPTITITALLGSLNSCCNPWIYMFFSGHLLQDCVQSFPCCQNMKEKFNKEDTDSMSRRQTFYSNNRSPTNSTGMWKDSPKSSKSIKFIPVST

Vasopressin V1b receptor = molecular target: T3, Vasopressin V1b receptor (Homo sapiens, UniProt P47901); experiment: Displacement of vasopressin from human V1bR
T3 sequence (P47901 whole entry): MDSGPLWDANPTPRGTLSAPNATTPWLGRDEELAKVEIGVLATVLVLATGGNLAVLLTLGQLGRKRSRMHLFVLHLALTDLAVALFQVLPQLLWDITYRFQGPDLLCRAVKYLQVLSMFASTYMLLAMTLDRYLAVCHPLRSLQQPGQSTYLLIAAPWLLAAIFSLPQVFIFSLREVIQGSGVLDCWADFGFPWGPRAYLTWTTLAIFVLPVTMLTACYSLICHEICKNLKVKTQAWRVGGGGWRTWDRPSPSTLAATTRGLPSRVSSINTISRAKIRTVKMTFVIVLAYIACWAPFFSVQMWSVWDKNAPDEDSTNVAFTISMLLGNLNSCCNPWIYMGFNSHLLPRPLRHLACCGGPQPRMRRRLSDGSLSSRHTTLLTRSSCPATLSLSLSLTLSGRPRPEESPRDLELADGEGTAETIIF

Vasopressin V2 receptor = Vasopressin V2 receptor (Homo sapiens, UniProt P30518); experiment: Displacement of vasopressin from human V2R
Sequence of Vasopressin V2 receptor (P30518 whole entry): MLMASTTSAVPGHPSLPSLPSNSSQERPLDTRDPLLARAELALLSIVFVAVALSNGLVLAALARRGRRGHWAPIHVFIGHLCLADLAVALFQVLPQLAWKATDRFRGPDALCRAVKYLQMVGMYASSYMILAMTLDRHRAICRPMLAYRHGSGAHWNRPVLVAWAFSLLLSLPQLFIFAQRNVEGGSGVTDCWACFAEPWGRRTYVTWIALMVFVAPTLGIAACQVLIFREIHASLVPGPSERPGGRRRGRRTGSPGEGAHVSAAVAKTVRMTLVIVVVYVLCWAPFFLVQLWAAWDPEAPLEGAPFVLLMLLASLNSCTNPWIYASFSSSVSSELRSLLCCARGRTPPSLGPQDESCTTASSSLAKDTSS

Rattus norvegicus = experiment: Reduction in oxytocin-induced uterine contraction in iv dosed anaesthetized rat; assay type: functional, organism-based
Summary of the method: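 Anaesthetized rats; uterine contractions elicited by iv oxytocin at a standard dose of 0.3 ug/kg. Test compound then given iv in rising doses (0.1, 0.3, 1 mg/kg) and the fall in contractility recorded. Plasma IC50 taken as the plasma concentration giving 50% inhibition of the response to the standard oxytocin dose.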

Oxytocin receptor [16] = molecular target: T4, Oxytocin receptor (Rattus norvegicus, UniProt P70536); experiment: Displacement of [3H]oxytocin from rat OTR
T4 sequence (P70536 whole entry): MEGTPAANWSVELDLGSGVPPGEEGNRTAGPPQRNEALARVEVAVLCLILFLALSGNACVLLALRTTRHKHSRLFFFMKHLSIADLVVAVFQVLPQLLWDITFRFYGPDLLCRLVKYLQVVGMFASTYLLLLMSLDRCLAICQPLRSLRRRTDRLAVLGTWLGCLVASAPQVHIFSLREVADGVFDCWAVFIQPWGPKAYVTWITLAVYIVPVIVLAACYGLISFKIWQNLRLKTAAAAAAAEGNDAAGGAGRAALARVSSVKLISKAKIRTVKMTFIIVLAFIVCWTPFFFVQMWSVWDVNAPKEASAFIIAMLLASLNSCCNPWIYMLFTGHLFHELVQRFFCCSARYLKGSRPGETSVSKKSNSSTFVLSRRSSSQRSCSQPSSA

Cytochrome P450 1A2 = molecular target: T5, Cytochrome P450 1A2 (Homo sapiens, UniProt P05177); experiment: Inhibition of CYP450 1A2 transfected in human microsome; assay type: ADME; summary of the method: as §4
T5 sequence (P05177 whole entry): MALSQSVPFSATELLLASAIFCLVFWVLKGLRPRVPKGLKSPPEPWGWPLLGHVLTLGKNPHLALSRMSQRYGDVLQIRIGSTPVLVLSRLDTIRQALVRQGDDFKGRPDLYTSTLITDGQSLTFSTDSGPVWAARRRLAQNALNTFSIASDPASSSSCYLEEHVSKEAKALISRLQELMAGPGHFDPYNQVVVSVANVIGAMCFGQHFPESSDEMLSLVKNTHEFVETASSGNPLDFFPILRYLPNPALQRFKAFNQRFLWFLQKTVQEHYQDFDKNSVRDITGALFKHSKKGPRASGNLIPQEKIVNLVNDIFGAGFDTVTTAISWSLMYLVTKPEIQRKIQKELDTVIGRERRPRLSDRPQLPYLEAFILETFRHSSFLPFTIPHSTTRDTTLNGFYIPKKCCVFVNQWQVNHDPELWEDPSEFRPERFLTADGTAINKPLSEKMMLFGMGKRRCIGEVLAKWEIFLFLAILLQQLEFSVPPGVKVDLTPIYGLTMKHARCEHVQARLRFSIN

Cytochrome P450 2C9 = Cytochrome P450 2C9 (Homo sapiens, UniProt P11712); experiment: Inhibition of CYP450 2C9 transfected in human microsome; assay type: ADME; summary of the method: as §4
Sequence of Cytochrome P450 2C9 (P11712 whole entry): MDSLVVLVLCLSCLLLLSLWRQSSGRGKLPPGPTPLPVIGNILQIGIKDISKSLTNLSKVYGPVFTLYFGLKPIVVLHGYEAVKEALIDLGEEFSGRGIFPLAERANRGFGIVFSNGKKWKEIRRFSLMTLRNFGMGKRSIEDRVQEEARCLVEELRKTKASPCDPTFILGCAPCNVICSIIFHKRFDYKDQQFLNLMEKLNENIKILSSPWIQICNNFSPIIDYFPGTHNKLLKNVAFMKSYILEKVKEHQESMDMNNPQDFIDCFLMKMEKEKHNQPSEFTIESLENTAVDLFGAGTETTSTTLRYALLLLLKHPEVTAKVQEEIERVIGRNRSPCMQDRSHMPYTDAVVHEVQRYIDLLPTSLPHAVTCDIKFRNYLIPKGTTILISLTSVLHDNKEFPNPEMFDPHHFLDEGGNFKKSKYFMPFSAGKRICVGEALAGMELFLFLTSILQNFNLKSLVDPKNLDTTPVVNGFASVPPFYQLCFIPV

Cytochrome P450 2C19 = Cytochrome P450 2C19 (Homo sapiens, UniProt P33261); experiment: Inhibition of CYP450 2C19 transfected in human microsome; assay type: ADME; summary of the method: as §4
Sequence of Cytochrome P450 2C19 (P33261 whole entry): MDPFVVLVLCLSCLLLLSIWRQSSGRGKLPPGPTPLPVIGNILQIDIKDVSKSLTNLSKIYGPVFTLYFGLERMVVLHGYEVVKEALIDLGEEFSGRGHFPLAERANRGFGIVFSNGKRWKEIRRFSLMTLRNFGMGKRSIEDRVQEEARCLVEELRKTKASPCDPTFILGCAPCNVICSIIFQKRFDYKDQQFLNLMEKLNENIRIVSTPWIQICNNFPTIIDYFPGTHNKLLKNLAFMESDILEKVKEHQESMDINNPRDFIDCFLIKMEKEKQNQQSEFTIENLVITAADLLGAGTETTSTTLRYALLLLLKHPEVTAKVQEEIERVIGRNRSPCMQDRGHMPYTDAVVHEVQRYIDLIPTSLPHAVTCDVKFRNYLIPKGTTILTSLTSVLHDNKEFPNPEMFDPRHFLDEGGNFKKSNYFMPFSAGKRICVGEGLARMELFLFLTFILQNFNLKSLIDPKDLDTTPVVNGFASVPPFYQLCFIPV

Cytochrome P450 3A4 [17] = molecular target: T2, Cytochrome P450 3A4; experiment: Inhibition of CYP450 3A4 transfected in human microsome using DEF fluorogenic substrate; assay type: ADME, microsomes; summary of the method: as §4
Oxytocin receptor [18] = molecular target: T1, Oxytocin receptor; experiment: […] activity at human OTR expressed in CHO cells assessed as inhibition of oxytocin-induced calcium mobilization by FLIPR assay; assay type: functional, cell-based

Ki (Oxytocin receptor [1]) | clearance [2] | bioavailability [3] | clearance [4] | chromatographic logD [5] | AUC [7] | solubility [8] | IC50 (Cytochrome P450 3A4 [9]) | IC50 (Cytochrome P450 2D6) | half-life [10] | Vd [11] | half-life [12] | Vd [13] | bioavailability [14] | Ki (Oxytocin receptor [15]) | Ki (Vasopressin V1a receptor) | Ki (Vasopressin V1b receptor) | Ki (Vasopressin V2 receptor) | Ki (Oxytocin receptor [16]) | SMILES | Activity (Rattus norvegicus) | other results
0.00126 µM | 36 mL/min/kg | 46% | 11 mL/min/kg | 3.4 | 174 ng·h/mL | 8 µg/mL (≈ 16.1 µM) | – | – | – | – | – | – | – | – | – | – | – | – | CC(C)C[C@@H]1C(=O)N[C@H](C2Cc3ccccc3C2)C(=O)N1[C@@H](C(=O)NC(C)C)c1ccc(F)cc1F | – | F (Canis familiaris): 13%; AUC [6]: 2880 ng·h/mL
0.001 µM | 9 mL/min/kg | 68% | 6 mL/min/kg | – | – | – | 4.3 µM | 62 µM | 2 h | 1.4 L/kg | 2.4 h | 0.9 L/kg | 95% | 0.00398 µM | > 6.31 µM | > 6.31 µM | 5.01 µM | 0.0631 µM | CC(C)C[C@@H]1C(=O)N[C@H](C2Cc3ccccc3C2)C(=O)N1[C@@H](C(=O)NC(C)C)c1ccc2occc2c1 | 5.4 mg/kg | IC50 (Cytochrome P450 1A2): 73 µM; IC50 (Cytochrome P450 2C9): 3.5 µM; IC50 (Cytochrome P450 2C19): > 100 µM; IC50 (Cytochrome P450 3A4 [17]): 2.5 µM
0.000631 µM | 15 mL/min/kg | 53% | 7 mL/min/kg | 3.3 | 770 ng·h/mL | 83 µg/mL (≈ 172 µM) | 62 µM | > 100 µM | 1.1 h | 1.2 L/kg | 2.1 h | 1.1 L/kg | 51% | 0.00158 µM | > 6.31 µM | > 6.31 µM | 0.316 µM | 0.01 µM | CC(C)C[C@@H]1C(=O)N[C@H](C2Cc3ccccc3C2)C(=O)N1[C@@H](C(=O)N(C)C)c1ccc(F)cc1F | 0.22 mg/kg | IC50 (Rattus norvegicus; Rattus norvegicus): 0.227 µM; IC50 (Oxytocin receptor [18]): 0.0037 µM; IC50 (Cytochrome P450 1A2): 64 µM; IC50 (Cytochrome P450 2C9): 49 µM; IC50 (Cytochrome P450 2C19): > 100 µM; IC50 (Cytochrome P450 3A4 [17]): 89 µM
